Source: ChEMBL document CHEMBL3792365, “Dioxol and dihydrodioxin analogs of 2- and 3-phenylacetonitriles as potent anti-cancer agents with nanomolar activity against a variety of human cancer cells” (2016)
Active and inactive are the calls of the source. No cut-off for these calls is given here.

Legend:
[1] = Growth inhibition of human COLO205 cells after 48 hrs by sulforhodamine B assay; assay type: functional; settings: COLO 205, 48 h
How it was run: (§1)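 Five-dose testing against a 60-line human tumor cell panel. GI50 is the drug concentration giving a 50% reduction in net protein increase relative to untreated control cells.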

[2] = Growth inhibition of human SF539 cells after 48 hrs by sulforhodamine B assay; assay type: functional; settings: SF-539, 48 h
How it was run: (§2)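 Five-dose concentration series run across a panel of 60 human tumour cell lines. GI50 is taken as the drug concentration giving a 50% reduction in net protein increase relative to untreated control cells.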

Tubulin (Homo sapiens) [3] = target: T1, Tubulin (Homo sapiens) (UniProt P68371+Q9H4B7+P0DPH7+P68366+Q13509+Q71U36+P04350+Q3ZCM7+P07437+P68363+Q9BQE3+Q6PEY2+Q13885+Q9BVA1+Q9BUF5); test: Induction of tubulin depolymerization (unknown origin) in slow phase assessed as depolymerization rate at 10 uM (reference value: 1.3 +/- 0.1 10^-5AU/sec); assay type: protein-complex assay
[4] = Growth inhibition of human HL-60(TB) cells after 48 hrs by sulforhodamine B assay; assay type: functional; settings: HL-60, 48 h
How it was run: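 Five-dose study across the 60-cell human tumour panel. GI50 is the drug concentration giving a 50% reduction in net protein increase relative to control cells.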

Tubulin (Homo sapiens) [5] = target: T1, Tubulin (Homo sapiens); test: Inhibition of tubulin polymerization (unknown origin) in rapid phase; assay type: protein-complex assay
U-251 = test: Growth inhibition of human U251 cells after 48 hrs by sulforhodamine B assay; assay type: functional; settings: U-251, 48 h; how it was run: as §2
Tubulin (Homo sapiens) [6] = target: T1, Tubulin (Homo sapiens); test: Inhibition of tubulin polymerization (unknown origin) in rapid phase assessed as polymerization rate at 10 uM (reference value: 8.6 +/- 0.4 x 10^-4AU/sec); assay type: protein-complex assay
[7] = Growth inhibition of human HOP92 cells after 48 hrs by sulforhodamine B assay; assay type: functional; settings: HOP-92, 48 h; how it was run: as §1
[8] = Growth inhibition of human SF268 cells after 48 hrs by sulforhodamine B assay; assay type: functional; settings: SF-268, 48 h; how it was run: as §2
[9] = Growth inhibition of human HOP62 cells after 48 hrs by sulforhodamine B assay; assay type: functional; settings: HOP-62, 48 h; how it was run: as §1
[10] = Growth inhibition of human SF295 cells after 48 hrs by sulforhodamine B assay; assay type: functional; settings: SF-295, 48 h; how it was run: as §2
[11] = Growth inhibition of human HCC2998 cells after 48 hrs by sulforhodamine B assay; assay type: functional; settings: HCC 2998, 48 h; how it was run: as §1
[12] = Growth inhibition of human OVCAR4 cells after 48 hrs by sulforhodamine B assay; assay type: functional; settings: OVCAR-4, 48 h; how it was run: as §2
[13] = Growth inhibition of human SNB75 cells after 48 hrs by sulforhodamine B assay; assay type: functional; settings: SNB-75, 48 h; how it was run: as §2
[14] = Growth inhibition of human HCT15 cells after 48 hrs by sulforhodamine B assay; assay type: functional; settings: HCT-15, 48 h; how it was run: as §1
[15] = Growth inhibition of human DU145 cells after 48 hrs by sulforhodamine B assay; assay type: functional; settings: DU-145, 48 h; how it was run: as §1
[16] = Growth inhibition of human UACC62 cells after 48 hrs by sulforhodamine B assay; assay type: functional; settings: UACC-62, 48 h
How it was run: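 Five-dose testing across the 60-line human tumour cell panel. GI50 is the drug concentration that gives a 50% reduction in net protein increase relative to control cells.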

Tubulin (Homo sapiens) [17] = target: T1, Tubulin (Homo sapiens); test: Inhibition of tubulin polymerization (unknown origin) in rapid phase assessed as polymerization rate at 100 uM (reference value: 8.6 +/- 0.4 x 10^-4AU/sec); assay type: protein-complex assay
Tubulin (Homo sapiens) [18] = target: T1, Tubulin (Homo sapiens); test: Induction of tubulin depolymerization (unknown origin) in slow phase; assay type: protein-complex assay
[19] = Growth inhibition of human NCI-ADR-RES cells after 48 hrs by sulforhodamine B assay; assay type: functional; how it was run: as §2
[20] = Growth inhibition of human Caki1 cells after 48 hrs by sulforhodamine B assay; assay type: functional; settings: CAKI-1, 48 h; how it was run: as §1
SK-MEL-28 = test: Growth inhibition of human SK-MEL-28 cells after 48 hrs by sulforhodamine B assay; assay type: functional; settings: SK-MEL-28, 48 h; how it was run: as §2
Tubulin (Homo sapiens) [21] = target: T1, Tubulin (Homo sapiens); test: Induction of tubulin depolymerization (unknown origin) in slow phase assessed as depolymerization rate at 100 uM (reference value: 1.3 +/- 0.1 10^-5AU/sec); assay type: protein-complex assay
[22] = Growth inhibition of human SKOV3 cells after 48 hrs by sulforhodamine B assay; assay type: functional; settings: SK-OV-3, 48 h; how it was run: as §2
SK-MEL-2 = test: Growth inhibition of human SK-MEL-2 cells after 48 hrs by sulforhodamine B assay; assay type: functional; settings: SK-MEL-2, 48 h; how it was run: as §2
HT-29 = test: Growth inhibition of human HT-29 cells after 48 hrs by sulforhodamine B assay; assay type: functional; settings: HT-29, 48 h; how it was run: as §1
K562 = test: Growth inhibition of human K562 cells after 48 hrs by sulforhodamine B assay; assay type: functional; settings: K562, 48 h; how it was run: as §1
Tubulin (Homo sapiens) [23] = target: T1, Tubulin (Homo sapiens); test: Induction of tubulin depolymerization (unknown origin) in slow phase assessed as depolymerization rate at 10 to 100 uM; assay type: protein-complex assay
Tubulin (Homo sapiens) [24] = target: T1, Tubulin (Homo sapiens); test: Inhibition of tubulin polymerization (unknown origin) in rapid phase assessed as polymerization rate at 10 to 100 uM; assay type: protein-complex assay

SMILES | GI50 [1] | GI50 [2] | GI50 [4] | GI50 (U-251) | GI50 [7] | GI50 [8] | GI50 [9] | GI50 [10] | GI50 [11] | GI50 [12] | GI50 [13] | GI50 [14] | GI50 [15] | GI50 [16] | GI50 [19] | GI50 [20] | GI50 (SK-MEL-28) | GI50 [22] | GI50 (SK-MEL-2) | GI50 (HT-29) | other results
COc1cc(/C(C#N)=C/c2ccc3c(c2)OCCO3)cc(OC)c1OC | 120 nM | 20 nM | 40 nM | 50 nM | 0.12 µM | 0.11 µM | 50 nM | 20 nM | 0.14 µM | 0.26 µM | 30 nM | 40 nM | 0.13 µM | 30 nM | 30 nM | 50 nM | 0.06 µM | 40 nM |  |  | Activity (Tubulin (Homo sapiens) [3]): 1.6 ×10⁻⁵ AU/sec; inhibition (Tubulin (Homo sapiens) [5]): Dose-dependent effect; Activity (Tubulin (Homo sapiens) [6]): 6.9 ×10⁻⁴ AU/sec; Activity (Tubulin (Homo sapiens) [17]): 2 ×10⁻⁴ AU/sec; Activity (Tubulin (Homo sapiens) [18]): Dose-dependent effect; Activity (Tubulin (Homo sapiens) [21]): 3.2 ×10⁻⁵ AU/sec
COc1ccc(/C(C#N)=C/c2ccc3c(c2)OCCO3)cc1 | > 100000 nM | 73100 nM | > 100000 nM | > 100000 nM | > 100 µM | > 100 µM | > 100000 nM | 10600 nM | 7.78 µM | 24.9 µM | 21900 nM | 2100 nM | > 100 µM | 8680 nM | 4450 nM | > 100000 nM | > 100 µM | > 100000 nM | 36800 nM |  | 
COc1ccc(/C=C(\C#N)c2ccc3c(c2)OCO3)cc1 | 140 nM | 250 nM | 240 nM | 430 nM | 4.22 µM | 0.73 µM | 300 nM | 200 nM | 5.26 µM |  |  | 70 nM | 0.59 µM | 590 nM | 80 nM |  | 0.45 µM | 400 nM | 210 nM | 60 nM | Activity (Tubulin (Homo sapiens) [3]): 1.8 ×10⁻⁵ AU/sec; Activity (Tubulin (Homo sapiens) [6]): 8 ×10⁻⁴ AU/sec; Activity (Tubulin (Homo sapiens) [17]): 8.9 ×10⁻⁴ AU/sec; Activity (Tubulin (Homo sapiens) [21]): 2 ×10⁻⁵ AU/sec; GI50 (K562): 40 nM
COc1ccc(/C(C#N)=C/c2ccc3c(c2)OCCO3)cc1OC | 2770 nM | 2560 nM | 2070 nM | 3970 nM | 9.64 µM | 5.38 µM | 2980 nM | 2490 nM | 8.85 µM | 11.2 µM | 2160 nM | 730 nM | 4.69 µM | 1040 nM | 1520 nM | 2920 nM | 4.59 µM | 3240 nM | 1840 nM |  | 
COc1ccc(/C=C(\C#N)c2ccc3c(c2)OCO3)c2ccccc12 | 1610 nM | 1580 nM | 1570 nM | 2710 nM | 12 µM | 9.34 µM | 2140 nM | 1910 nM | 5.42 µM | 3.79 µM | 1140 nM | 750 nM | 3.49 µM | 1510 nM | 1650 nM | 2060 nM | 4.52 µM | 2350 nM | 2900 nM | 1600 nM | GI50 (K562): 530 nM
N#C/C(=C\c1cccc2ccccc12)c1ccc2c(c1)OCO2 | 2580 nM | 2710 nM | 3500 nM | 3850 nM | 4.55 µM | 8.99 µM | 3770 nM | 2960 nM | 11 µM | 8.25 µM | 2450 nM | 1770 nM | 6.94 µM | 2630 nM | 2520 nM | 4180 nM | 5.84 µM | 3580 nM | 3180 nM | 3020 nM | GI50 (K562): 790 nM
COc1ccc(/C=C(\C#N)c2ccc3c(c2)OCO3)c(OC)c1 | 1590 nM | 1610 nM | 1490 nM |  | 7.42 µM | 9.36 µM | 3300 nM | 1750 nM | 11.9 µM | 1.65 µM |  | 870 nM | 3.62 µM | 2320 nM | 2410 nM |  | 4.47 µM | 2750 nM | 720 nM | 710 nM | GI50 (K562): 390 nM
N#C/C(=C\c1cc2ccccc2s1)c1ccc2c(c1)OCO2 | 30 nM | 40 nM | 30 nM | 60 nM | 17 µM | 1.64 µM | 70 nM | 40 nM | 0.27 µM | 1.27 µM | 20 nM | 40 nM | 0.21 µM | 60 nM | 40 nM | 50 nM | 0.24 µM | 60 nM | 40 nM | 30 nM | Activity (Tubulin (Homo sapiens) [23]): inactive; inhibition (Tubulin (Homo sapiens) [24]): inactive; GI50 (K562): 40 nM
